The structures appear in SMILES notation. Where two headings read alike, the source gives them in different places.

The target of one data set is PARP-1 (Homo sapiens, UniProt P09874). Briefly: PARP-1 inhibitory assay. The class given is biochemical. In a few lines: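 Wells were histone-coated overnight at 4°C, blocked, then given activated DNA in PARP-1 and assay buffers. Test compound, diluted in 10% DMSO, was added before PARP-1 enzyme, followed by 1 h at 20°C. After washing, streptavidin-HRP was added (30 min, 20°C), then chemiluminescent substrate, with luminescence read at 410 nm. IC50 from triplicate measurements.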

The target in another data set is NF-κB p65 (Homo sapiens, UniProt Q04206). Kind of data set: NF-κB p65 inhibitory assay. The class given is cell-based.
The target in the next data set is K-Ras (Homo sapiens, UniProt P01116). Kind of data set: K-Ras inhibitory assay. Type of data set: cell-based. To be noted: for K-Ras (HT-29) IC50: HT-29 cells, EGF 5 ng/ml. In a few lines:
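HT-29 cells in RPMI-1640 with penicillin/streptomycin were exposed to test compound for 3 h at 37°C, 5% CO2. They were then PBS-washed, stimulated with EGF (5 ng/ml, 2 min) and lysed with protease inhibitor. Protein was quantified, and Ras GTPase chemiluminescent ELISA used anti-K-Ras (1:5000, 1 h, room temperature) with HRP secondary and a luminescence read-out. IC50 from triplicate measurements.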

The next data set deals with HT-29 cells. Briefly: SRB cytotoxicity assay. Type of data set: cell-based, human. To be noted: for EC50: read-out: Cytotoxicity EC50.
Setting [1] is: read-out: PARP-1 IC50, enzyme assay.
Setting [2] is: read-out: Cytotoxicity (HT-29) IC50, HT-29 cells, 72 h, SRB.

PARP-1, sequence (P09874 whole entry): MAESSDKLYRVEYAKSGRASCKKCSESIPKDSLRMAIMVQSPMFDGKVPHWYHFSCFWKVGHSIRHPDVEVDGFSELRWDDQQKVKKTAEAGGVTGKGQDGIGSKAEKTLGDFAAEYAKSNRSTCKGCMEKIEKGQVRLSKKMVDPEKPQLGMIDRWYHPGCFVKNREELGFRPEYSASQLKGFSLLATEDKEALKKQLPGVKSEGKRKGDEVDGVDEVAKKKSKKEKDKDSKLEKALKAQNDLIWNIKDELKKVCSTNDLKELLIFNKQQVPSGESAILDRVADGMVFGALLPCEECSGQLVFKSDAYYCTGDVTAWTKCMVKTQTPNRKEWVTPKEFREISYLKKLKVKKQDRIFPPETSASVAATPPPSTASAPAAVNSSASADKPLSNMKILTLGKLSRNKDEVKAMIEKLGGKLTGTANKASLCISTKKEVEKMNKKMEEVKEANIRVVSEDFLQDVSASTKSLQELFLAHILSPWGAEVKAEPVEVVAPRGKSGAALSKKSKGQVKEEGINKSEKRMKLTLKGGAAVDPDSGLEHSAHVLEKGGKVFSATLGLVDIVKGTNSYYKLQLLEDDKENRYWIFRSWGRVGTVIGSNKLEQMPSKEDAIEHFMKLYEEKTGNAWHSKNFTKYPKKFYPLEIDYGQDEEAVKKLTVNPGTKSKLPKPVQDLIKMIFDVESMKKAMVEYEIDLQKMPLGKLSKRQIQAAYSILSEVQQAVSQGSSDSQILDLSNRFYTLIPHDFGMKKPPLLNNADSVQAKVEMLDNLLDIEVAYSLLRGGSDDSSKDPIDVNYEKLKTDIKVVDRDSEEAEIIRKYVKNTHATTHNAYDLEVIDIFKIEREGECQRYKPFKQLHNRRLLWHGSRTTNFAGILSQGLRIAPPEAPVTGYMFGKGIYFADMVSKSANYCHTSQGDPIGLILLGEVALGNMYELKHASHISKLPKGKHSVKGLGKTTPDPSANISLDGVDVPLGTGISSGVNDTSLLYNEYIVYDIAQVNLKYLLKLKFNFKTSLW
NF-κB p65, sequence (Q04206 whole entry): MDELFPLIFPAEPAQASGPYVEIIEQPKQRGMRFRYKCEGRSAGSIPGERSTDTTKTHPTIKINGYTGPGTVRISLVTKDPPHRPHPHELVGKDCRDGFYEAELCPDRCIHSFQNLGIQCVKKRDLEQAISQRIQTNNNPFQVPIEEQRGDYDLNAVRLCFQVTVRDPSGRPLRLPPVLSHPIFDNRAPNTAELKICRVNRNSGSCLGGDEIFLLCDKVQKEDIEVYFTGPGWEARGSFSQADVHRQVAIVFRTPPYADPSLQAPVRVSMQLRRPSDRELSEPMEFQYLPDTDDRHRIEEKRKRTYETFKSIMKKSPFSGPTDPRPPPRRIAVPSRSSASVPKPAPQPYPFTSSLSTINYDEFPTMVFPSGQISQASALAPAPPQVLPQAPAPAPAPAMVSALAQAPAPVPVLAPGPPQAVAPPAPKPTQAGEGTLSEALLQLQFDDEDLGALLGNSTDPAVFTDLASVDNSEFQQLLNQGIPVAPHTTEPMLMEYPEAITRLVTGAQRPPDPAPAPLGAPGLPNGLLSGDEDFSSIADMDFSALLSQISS
K-Ras, sequence (P01116 1-188 isoform P01116-2): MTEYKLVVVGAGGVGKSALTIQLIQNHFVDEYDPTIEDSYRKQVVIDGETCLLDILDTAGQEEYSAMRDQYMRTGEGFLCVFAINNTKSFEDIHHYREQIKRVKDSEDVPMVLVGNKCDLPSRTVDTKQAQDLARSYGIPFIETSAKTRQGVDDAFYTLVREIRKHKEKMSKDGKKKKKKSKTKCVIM

With `CC=Cc1cc(OC)cc(C(C)C(O)c2cc(OC)c(OC)c(OC)c2)c1` (centres unmarked) [Compound 1], the IC50 on PARP-1 stood at 3040 nM; at K-Ras, 10500 nM. Moreover, at NF-κB p65 (HeLa cells), the “NF-κB inhibitory activity (in words)” value is recorded as “no NF-κB inhibitory activity”. Also, the “NF-κB (HeLa) IC50” value at NF-κB p65 (p65, HeLa cells, TNFα) is reported as “Not active”.

`C=CCc1cc(OC)c(OC(C)C(OC(C)=O)c2ccc(OC)c(OC)c2)c(OC)c1` (stereo not drawn) [Compound 2, benzenemethanol, α-[(1, R)-1-[2,6-dimethoxy-4-(2-propen-1-yl)phenoxy]ethyl]-3,4-dimethoxy-1-acetate]: on PARP-1 (setting [1]), the IC50 is 1 nM. Further, at K-Ras, the “K-Ras (HT-29) IC50” value is “Not active”.

Take `C=CCc1cc(OC)c(OC(C)C(OC(C)=O)c2ccc3c(c2)OCO3)c(OC)c1` (stereo not drawn) [Compound 4, 1,3-benzodioxole-5-methanol,α-[1-[2,6-dimethoxy-4-(2-propenyl)phenoxy]ethyl]-acetate]: the IC50 turned out to be 3.4 nM on NF-κB p65 (read-out: NF-κB (HeLa) IC50, p65, HeLa cells, TNFα) and 24 nM in the data set on HT-29 cells (setting [2]). Also, the EC50 with HT-29 cells (HT-29 cells, 72 h, SRB) was 24 nM. Also, on K-Ras, the “K-Ras (HT-29) IC50” value is “Not active”.

In the case of `C/C=C/c1cc(OC)c2c(c1)C(C)C(c1cc(OC)c(OC)c(OC)c1)O2` (centres unmarked) [Compound 5, benzofuran, 2,3-dihydro-7-methoxy-3-methyl-5-(1E)-1-yl-2-(3,4,5-trimethoxyphenyl)], the values for the IC50 at PARP-1 (setting [1]) and in the data set with HT-29 cells (setting [2]) were 3110 nM and 3 nM, respectively. Moreover, the “NF-κB (HeLa) IC50” value on NF-κB p65 (p65, HeLa cells, TNFα) is “Not active”. Besides, the EC50 in the data set on HT-29 cells (HT-29 cells, 72 h, SRB) was 3 nM. Besides, the “K-Ras (HT-29) IC50” value at K-Ras was “Not active”.

Take `CC(=O)O[C@H]1C(=O)[C@@]2(C)[C@H]([C@H](OC(=O)c3ccccc3)[C@]3(O)C[C@H](OC(=O)[C@H](O)[C@@H](NC(=O)c4ccccc4)c4ccccc4)C(C)=C1C3(C)C)[C@]1(OC(C)=O)CO[C@@H]1C[C@@H]2O` [paclitaxel, reference compound]: in the data set on HT-29 cells (Homo sapiens, HT-29, 72 h), the EC50 stood at 0.5 nM. In the data set on HT-29 cells (Homo sapiens, HT-29, read-out: Cytotoxicity (HT-29) IC50), the IC50 amounted to 0.5 nM.

The values are drawn from publication PMC4770456 (Food chemistry, 2016).
